Assay [1] has as its system DU-145. As to the kind of experiment: Cytotoxicity against human DU145 cells assessed as growth inhibition after 24 hrs by CCK8 assay. The class given is functional, cell-based. To be noted: DU-145, 24 h. An outline of the steps:
(§1)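 Cells (PC-3, LNCaP, DU145, normal prostate […] WPMY-1) exposed 24 h to escalating concentrations; viability by CCK-8 read-out as percent of control; IC50 derived.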

The nature of assay [2]: Cytotoxicity against human WPMY-1 cells assessed as growth inhibition after 24 hrs by CCK8 assay. The class given is cell-based. To be noted: WPMY-1, 24 h. An outline of the steps: as §1
Assay [3] concerns PC-3. Kind of assay: Cytotoxicity against human PC3 cells assessed as growth inhibition after 24 hrs by CCK8 assay. The conditions noted are these: PC-3, 24 h. The class given is functional, cell-based. Put shortly: as §1
The subject of assay [4] is LNCaP. Kind of assay: Cytotoxicity against human LNCAP cells assessed as growth inhibition after 24 hrs by CCK8 assay. The class given is functional, cell-based. Put shortly:
as §1

In assay [5] the test system is DU-145. As to the kind of experiment: Potency index, ratio of naftopidil IC50 to compound IC50 for human DU145 cells. The class given is functional.
Assay [6] has as its target T1, Alpha-1A adrenergic receptor (Homo sapiens, UniProt P35348).
T1 sequence (P35348 whole entry): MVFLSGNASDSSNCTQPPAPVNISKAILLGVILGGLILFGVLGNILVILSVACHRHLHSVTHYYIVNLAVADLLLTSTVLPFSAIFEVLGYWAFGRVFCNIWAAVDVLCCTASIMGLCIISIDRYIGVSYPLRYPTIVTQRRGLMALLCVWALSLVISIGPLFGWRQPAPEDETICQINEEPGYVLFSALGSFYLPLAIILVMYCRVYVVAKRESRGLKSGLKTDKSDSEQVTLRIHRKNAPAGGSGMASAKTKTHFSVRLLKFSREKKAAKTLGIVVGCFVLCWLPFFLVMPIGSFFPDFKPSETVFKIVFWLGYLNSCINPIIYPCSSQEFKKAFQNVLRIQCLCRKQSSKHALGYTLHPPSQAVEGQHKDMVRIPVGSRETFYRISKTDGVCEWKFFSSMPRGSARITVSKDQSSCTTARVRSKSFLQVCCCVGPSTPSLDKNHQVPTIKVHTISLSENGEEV
Kind of assay: Antagonist activity at alpha 1A adrenergic receptor (unknown origin) by luciferase reporter gene assay. It is filed as functional. An outline of the steps: (§2)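 Dual-luciferase reporter assay measuring antagonism at α1A, α1B and α1D adrenoceptor subtypes. IC50 values are means of three experiments.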

Assay [7] addresses T2, Alpha-1B adrenergic receptor (Homo sapiens, UniProt P35368).
T2 sequence (P35368 whole entry): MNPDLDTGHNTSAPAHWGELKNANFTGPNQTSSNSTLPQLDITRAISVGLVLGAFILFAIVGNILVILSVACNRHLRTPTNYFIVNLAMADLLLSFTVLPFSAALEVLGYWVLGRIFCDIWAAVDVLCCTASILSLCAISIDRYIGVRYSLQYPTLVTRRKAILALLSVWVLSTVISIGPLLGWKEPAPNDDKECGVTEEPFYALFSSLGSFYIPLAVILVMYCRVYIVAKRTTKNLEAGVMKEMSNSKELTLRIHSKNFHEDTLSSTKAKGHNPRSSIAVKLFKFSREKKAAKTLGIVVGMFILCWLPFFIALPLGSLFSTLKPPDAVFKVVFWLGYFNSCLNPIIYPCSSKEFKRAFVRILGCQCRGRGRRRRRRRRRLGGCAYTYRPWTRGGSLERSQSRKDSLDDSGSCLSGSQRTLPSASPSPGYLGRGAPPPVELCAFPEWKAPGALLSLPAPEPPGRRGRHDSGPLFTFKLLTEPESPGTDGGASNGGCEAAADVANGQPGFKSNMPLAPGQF
As to the kind of experiment: Antagonist activity at alpha 1B adrenergic receptor (unknown origin) by luciferase reporter gene assay. The class given is functional. Put shortly: as §2

The target of assay [8] is T3, Alpha-1D adrenergic receptor (Homo sapiens, UniProt P25100).
T3 sequence (P25100 whole entry): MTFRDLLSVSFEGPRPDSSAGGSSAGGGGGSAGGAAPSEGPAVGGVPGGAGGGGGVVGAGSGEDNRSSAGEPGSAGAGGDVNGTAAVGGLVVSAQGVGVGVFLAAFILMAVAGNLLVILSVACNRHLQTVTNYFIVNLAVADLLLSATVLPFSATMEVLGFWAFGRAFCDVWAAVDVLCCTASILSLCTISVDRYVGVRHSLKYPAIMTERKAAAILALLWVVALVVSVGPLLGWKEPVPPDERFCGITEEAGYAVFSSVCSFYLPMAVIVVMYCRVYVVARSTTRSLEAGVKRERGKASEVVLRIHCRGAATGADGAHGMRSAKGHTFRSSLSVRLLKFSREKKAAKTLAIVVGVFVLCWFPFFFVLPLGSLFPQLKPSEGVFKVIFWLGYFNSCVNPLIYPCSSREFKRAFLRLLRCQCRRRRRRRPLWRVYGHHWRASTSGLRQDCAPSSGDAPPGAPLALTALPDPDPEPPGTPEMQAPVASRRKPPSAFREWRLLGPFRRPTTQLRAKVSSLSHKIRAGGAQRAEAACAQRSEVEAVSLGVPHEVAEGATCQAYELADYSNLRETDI
As to the kind of experiment: Antagonist activity at alpha 1D adrenergic receptor (unknown origin) by luciferase reporter gene assay. The class given is functional. Put shortly: as §2

Molecules are shown by their SMILES.

Regarding `FC(F)(F)c1ccccc1N1CCN(CCc2ccc(COc3ccc4c(c3)CCCC4)cc2)CC1`, the IC50 in assay [1] is over 50 µM; in assay [2] it was over 50 µM; in assay [3] it was over 50 µM; in assay [4], 6.09 µM.
As to `Cc1cccc(N2CCN(CCc3ccc(COc4ccc5c(c4)CCCC5)cc3)CC2)c1.Cl.Cl`, the IC50 is 0.83 µM in assay [1]; over 50 µM in assay [2]; 56.8 µM in assay [3]; 0.502 µM in assay [6]; over 50 µM in assay [4]; 0.583 µM in assay [7]. Also, in assay [8], the IC50 is 0.826 µM. Further, the “Ratio IC50” value in assay [5] is on record as 41.
For the compound `CCOc1ccccc1N1CCN(CCc2ccc(COc3ccc4c(c3)CCCC4)cc2)CC1`, the IC50 in assay [1] is over 50 µM; in assay [2] it was over 50 µM; in assay [3] it was over 50 µM; in assay [4], 28 µM.
In the case of `OC1(c2ccccc2)CCN(CCc2ccc(COc3ccc4c(c3)CCCC4)cc2)CC1`, the IC50 in assay [1] is 3.38 µM; in assay [2], 31.7 µM; in assay [3], over 50 µM; in assay [4], 3.03 µM.
Regarding `COc1ccc(Cl)cc1N1CCN(CCc2ccc(COc3ccc4c(c3)CCCC4)cc2)CC1`, the IC50 in assay [1] is 25.1 µM; in assay [2], 47 µM; in assay [3], over 50 µM; in assay [4], over 50 µM.
Turning to `Brc1ccc(N2CCN(CCc3ccc(COc4ccc5c(c4)CCCC5)cc3)CC2)cc1`, the IC50 in assay [1] was 21.1 µM; in assay [2], over 50 µM; in assay [3] it was over 50 µM; in assay [4], over 50 µM.
In the case of `c1ccc(N2CCN(CCc3ccc(COc4ccc5c(c4)CCCC5)cc3)CC2)cc1`, the IC50 in assay [1] is over 50 µM; in assay [2] it was over 50 µM; in assay [3] it was over 50 µM; in assay [4], 6.53 µM.
Take `COc1ccccc1N1CCN(CCc2ccc(COc3ccc4c(c3)CCCC4)cc2)CC1`: the IC50 is 2.24 µM in assay [1], 28.1 µM in assay [2], over 50 µM in assay [3] and 3.62 µM in assay [4].
As for `Cc1ccccc1N1CCN(CCc2ccc(COc3ccc4c(c3)CCCC4)cc2)CC1`, the IC50 in assay [1] is over 50 µM; in assay [2], over 50 µM; in assay [3], 25.5 µM; in assay [4], 32.9 µM.
As for `Fc1ccccc1N1CCN(CCc2ccc(COc3ccc4c(c3)CCCC4)cc2)CC1`, the IC50 is over 50 µM in assay [1], over 50 µM in assay [2], 27.3 µM in assay [3] and 7.57 µM in assay [4].
Turning to `c1ccc(N2CCN(CCc3ccc(COc4ccc5c(c4)CCCC5)cc3)CC2)nc1`, the IC50 in assay [1] was determined as 11.2 µM; in assay [2] it was 49.2 µM; in assay [3], 29.2 µM; in assay [4] it was 2.92 µM.
The matching figures for `Clc1cccc(N2CCN(CCc3ccc(COc4ccc5c(c4)CCCC5)cc3)CC2)c1Cl`: 23.1 µM, over 50 µM, over 50 µM and 3.06 µM.
For `Cc1ccc(Cl)cc1N1CCN(CCc2ccc(COc3ccc4c(c3)CCCC4)cc2)CC1`, the IC50 is over 50 µM in assay [1], over 50 µM in assay [2], over 50 µM in assay [3] and 7.81 µM in assay [4].
As to `Cl.Cl.Clc1cccc(N2CCN(CCc3ccc(COc4ccc5c(c4)CCCC5)cc3)CC2)c1`, the IC50 in assay [1] is 0.86 µM; in assay [2], over 50 µM; in assay [3], 46.7 µM; in assay [6], 1.21 µM; in assay [4], 17.3 µM; in assay [7], 0.998 µM. The IC50 in assay [8] was determined as 0.287 µM. The “Ratio IC50” value in assay [5] was found to be 40.
Consider `Fc1ccc(N2CCN(CCc3ccc(COc4ccc5c(c4)CCCC5)cc3)CC2)c(F)c1`, for which the IC50 in assay [1] was over 50 µM; in assay [2], over 50 µM; in assay [3], over 50 µM; in assay [4] it was 4.4 µM.
On to `Cl.c1ccc(C2CCN(CCc3ccc(COc4ccc5c(c4)CCCC5)cc3)CC2)cc1`, for which the IC50 in assay [1] was 0.95 µM; in assay [2] it was over 50 µM; in assay [3] it was 10.5 µM; in assay [6], 0.568 µM; in assay [4] it was 3.94 µM; in assay [7], 0.673 µM. In addition, the IC50 in assay [8] was 0.453 µM. In assay [5], the “Ratio IC50” value is 36.
As for `Cc1ccc(N2CCN(CCc3ccc(COc4ccc5c(c4)CCCC5)cc3)CC2)cc1`, the IC50 in assay [1] is 25.1 µM; in assay [2] it was over 50 µM; in assay [3], over 50 µM; in assay [4], over 50 µM.
Turning to `N#Cc1ccccc1N1CCN(CCc2ccc(COc3ccc4c(c3)CCCC4)cc2)CC1`, the half-inhibitory concentration (IC50) in assay [1] was 29.7 µM; in assay [2], over 50 µM; in assay [3], 32 µM; in assay [4] it was 1.99 µM.
The matching figures for `Clc1ccc(N2CCN(CCc3ccc(COc4ccc5c(c4)CCCC5)cc3)CC2)cc1`: over 50 µM, over 50 µM, over 50 µM and over 50 µM.
On to `FC(F)(F)c1ccc(N2CCN(CCc3ccc(COc4ccc5c(c4)CCCC5)cc3)CC2)cc1`, for which the 50% inhibitory concentration (IC50) in assay [1], in assay [2], in assay [3] and in assay [4] was over 50 µM each time.
For the compound `COc1cccc(N2CCN(CCc3ccc(COc4ccc5c(c4)CCCC5)cc3)CC2)c1`, the IC50 in assay [1] is 28.1 µM; in assay [2], 29.1 µM; in assay [3], 2.84 µM; in assay [4], 8.02 µM.
Turning to `Clc1ccccc1N1CCN(CCc2ccc(COc3ccc4c(c3)CCCC4)cc2)CC1`, the IC50 in assay [1] is over 50 µM; in assay [2] it was over 50 µM; in assay [3], 31.3 µM; in assay [4] it was 4.68 µM.
With `CC(C)(C)NC(=O)[C@H]1CC[C@H]2[C@@H]3CC[C@H]4NC(=O)C=C[C@]4(C)[C@H]3CC[C@]12C` [FINASTERIDE], the IC50 stood at 13.5 µM in assay [1], 17.8 µM in assay [3] and 14.5 µM in assay [4].
For the compound `COc1ccccc1N1CCN(CC(O)COc2cccc3ccccc23)CC1` (stereo not given) [NAFTOPIDIL], the IC50 is over 50 µM in assay [2] and 42.1 µM in assay [3].

For the origin of these results see ChEMBL document CHEMBL4219197, “Synthesis, biological evaluation and SAR of naftopidil-based arylpiperazine derivatives” (Bioorg Med Chem Lett, 2018).
